Source: ChEMBL document CHEMBL1152819, “Evaluation of hexadecyloxypropyl-9-R-[2-(Phosphonomethoxy)propyl]- adenine, CMX157, as a potential treatment for human immunodeficiency virus type 1 and hepatitis B virus infections” (Antimicrob Agents Chemother, 2007)

What was measured:
HepG2 = assay: Cytotoxicity against human HepG2 cells by MTS assay; assay type: cell-based; details: Homo sapiens, HepG2
Outline: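 Exponentially growing HepG2 cells (parent hepatoma line); cytostatic effect measured by MTS method.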

[1] = Tmax in Sprague-Dawley rat at 100 mg/kg, po administered daily for 7 days measured on day 7; assay type: ADME, organism-based; design: dose 100 mg/kg, route oral; details: in vivo
Outline: (§1)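 Sprague-Dawley rats, 8–12 weeks old, dosed orally once daily for 7 days and not fasted. Blood taken at 0.5, 1, 2, 4, 12 and 24 h after dosing on days 1 and 7, one rat/sex/time point. Plasma deproteinized, analyte separated by mixed-mode HPLC and quantified by MS/MS, LOQ 1 ng/ml, values below LOQ set to zero. Noncompartmental analysis: Tmax read from plotted data, AUC by linear-log trapezoidal rule.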

[2] = Selectivity index, ratio of CC50 for human HepG2 cells to EC50 for HBV
[3] = Tmax in Sprague-Dawley rat at 10 mg/kg, po administered daily for 7 days measured on day 1; assay type: ADME, organism-based; design: dose 10 mg/kg, route oral; details: in vivo; outline: as §1
[4] = tested on: Human immunodeficiency virus 1; assay: Antiviral activity against HIV1 clade B HT/92/599 isolate in human PBMC assessed as reduction in reverse transcriptase; assay type: functional, organism-based; details: Human immunodeficiency virus 1, clade B
Outline: (§2)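 Fresh human PBMCs, seronegative for HIV and HBV, infected with HIV-1 clade B HT/92/599. Antiviral read-out by reverse transcriptase reduction; cytotoxicity by XTT staining. EC50, CC50 and CC50/EC50 taken from data plots, given as mean ± standard deviation of triplicate determinations.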

[5] = AUC (0 to 24 hrs) in Sprague-Dawley rat at 100 mg/kg, po administered daily for 7 days measured on day 7; assay type: ADME, organism-based; design: time < 24 hr, dose 100 mg/kg, route oral; details: plasma
Outline: (§3)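 Oral once daily for 7 days, vehicle or 10, 30 or 100 mg/kg/day, Sprague-Dawley rats 8-12 weeks old, not fasted. Plasma sampled 0.5, 1, 2, 4, 12, 24 h after dosing on days 1 and 7 (1 rat/sex/time point). CMX157 and tenofovir measured by HPLC-MS/MS, LOQ 1 ng/ml (values below set to zero). Noncompartmental analysis; Cmax/Tmax by direct observation, AUC by linear-log trapezoidal rule.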

[6] = Selectivity index, ratio of CC50 for human MT2 cells to EC50 for HIV1 LAI; assay type: toxicity, cell-based; details: read-out: Ratio CC50/EC50
Rattus norvegicus [7] = assay: Toxicity in Sprague-Dawley rat assessed as change in urinalysis parameters at 10 to 100 mg/kg, po administered daily for 7 days; assay type: organism-based; design: dose 10-100 mg/kg, route oral; details: in vivo, 168 h
Outline: (§4)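 Sprague-Dawley rats (3/sex/group), 8–12 weeks old, given vehicle or 10, 30 or 100 mg/kg/day orally once daily for 7 days. Serum biochemistry, hematology and urinalysis done at day 7. At necropsy, control and high-dose rats examined grossly, organs weighed, and all tissues processed for histopathology.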

[8] = AUC (0 to 24 hrs) in Sprague-Dawley rat at 30 mg/kg, po administered daily for 7 days measured on day 7; assay type: ADME, organism-based; design: time < 24 hr, dose 30 mg/kg, route oral; details: plasma; outline: as §3
[9] = Cytotoxicity against human PBMC by XTT assay; assay type: cell-based; outline: as §2
[10] = Tmax in Sprague-Dawley rat at 30 mg/kg, po administered daily for 7 days measured on day 7; assay type: ADME, organism-based; design: dose 30 mg/kg, route oral; details: in vivo; outline: as §1
[11] = Elimination half life in Sprague-Dawley rat at 100 mg/kg, po administered daily for 7 days measured on day 1; assay type: ADME, organism-based; design: dose 100 mg/kg, route oral; details: in vivo, read-out: beta t1/2 (converted); outline: as §3
[12] = Selectivity index, ratio of CC50 for human PBMC to EC50 for HIV1 clade B HT/92/599 isolate; outline: as §2
[13] = Tmax in Sprague-Dawley rat at 10 mg/kg, po administered daily for 7 days measured on day 7; assay type: ADME, organism-based; design: dose 10 mg/kg, route oral; details: in vivo; outline: as §1
Rattus norvegicus [14] = assay: Toxicity in Sprague-Dawley rat assessed as change in organ weight at 10 to 100 mg/kg, po administered daily for 7 days; assay type: organism-based; design: dose 10-100 mg/kg, route oral; details: in vivo, 168 h; outline: as §4
Rattus norvegicus [15] = assay: Toxicity in Sprague-Dawley rat assessed as change in erythrocyte morphology at 10 to 100 mg/kg, po administered daily for 7 days; assay type: organism-based; design: dose 10-100 mg/kg, route oral; details: in vivo, 168 h
[16] = Tmax in Sprague-Dawley rat at 100 mg/kg, po administered daily for 7 days measured on day 1; assay type: ADME, organism-based; design: dose 100 mg/kg, route oral; details: in vivo; outline: as §1
[17] = tested on: Human immunodeficiency virus 1; assay: Antiviral activity against HIV1 LAI in human MT2 cells assessed as inhibition of p24 antigen production by ELISA; assay type: functional, organism-based; details: Human immunodeficiency virus 1, LAI
Outline: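 MT-2 cells in RPMI 1640 with 10% FBS and 10 mM HEPES, infected with HIV-1 LAI at MOI 0.001 TCID50/cell. Incubated with threefold serial dilutions, three wells per dilution. EC50 taken as the concentration inhibiting p24 antigen production by 50%.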

[18] = Cytotoxicity against human HepG2(2.2.15) cells after 24 hrs by neutral red uptake assay; assay type: cell-based; details: Homo sapiens, HepG2 2.2.15, 24 h
Outline: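 Confluent 2.2.15 cells given nine daily treatments. Neutral red uptake read by absorbance of internalized dye 24 h after the last treatment, three cultures per concentration.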

[19] = Elimination half life in Sprague-Dawley rat at 100 mg/kg, po administered daily for 7 days measured on day 7; assay type: ADME, organism-based; design: dose 100 mg/kg, route oral; details: in vivo, read-out: beta t1/2 (converted); outline: as §3
[20] = Cytotoxicity against human MT2 cells; assay type: cell-based
Outline: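 MT-2 cells in RPMI 1640 with 10% FBS and 10 mM HEPES, exposed to threefold serial drug dilutions. CC50 calculated from cell counts and viability.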

Hepatitis B virus [21] = assay: Antiviral activity against HBV in human HepG2(2.2.15) cells assessed as viral DNA levels treated for 9 days measured after 24 hrs; assay type: functional, organism-based
Outline: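 Confluent 2.2.15 cells in RPMI 1640 with 2% FBS, given nine consecutive daily doses with daily medium change (six cultures per concentration on two replicate plates). HBV DNA quantified by blot hybridization 24 h after the last treatment.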

Rattus norvegicus [22] = assay: Toxicity in Sprague-Dawley rat assessed as change in coagulation parameters at 10 to 100 mg/kg, po administered daily for 7 days; assay type: organism-based; design: dose 10-100 mg/kg, route oral; details: in vivo, 168 h
[23] = Tmax in Sprague-Dawley rat at 30 mg/kg, po administered daily for 7 days measured on day 1; assay type: ADME, organism-based; design: dose 30 mg/kg, route oral; details: in vivo; outline: as §1
[24] = AUC (0 to 24 hrs) in Sprague-Dawley rat at 10 mg/kg, po administered daily for 7 days measured on day 7; assay type: ADME, organism-based; design: time < 24 hr, dose 10 mg/kg, route oral; details: plasma; outline: as §3
Rattus norvegicus [25] = assay: Toxicity in Sprague-Dawley rat assessed as ophthalmological changes at 10 to 100 mg/kg, po administered daily for 7 days; assay type: organism-based; design: dose 10-100 mg/kg, route oral; details: in vivo, 168 h
Hepatitis B virus [26] = assay: Antiviral activity against HBV in human HepAD38 cells assessed as intracellular viral DNA levels treated for 3 days measured on day 6 […] by RT-PCR; assay type: functional, organism-based
Outline: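 HepAD38 cells seeded at 5 x 10^5/well, grown 2-3 days with 0.3 µg/ml tetracycline, then induced by PBS wash and tetracycline/G418-free medium with or without compound at 37°C, 5% CO2. Medium changed after 3 days. Intracellular HBV DNA measured on day 6 postinduction by TaqMan real-time PCR against a plasmid standard curve, given as % of mock.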

Rattus norvegicus [27] = assay: Toxicity in Sprague-Dawley rat assessed as mortality at 10 to 100 mg/kg, po administered daily for 7 days; assay type: organism-based; design: dose 10-100 mg/kg, route oral; details: in vivo, 168 h
Outline: (§5)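 Sprague-Dawley rats (3/sex/group), 8–12 weeks old, given vehicle or 10, 30 or 100 mg/kg/day orally once daily for 7 days. Mortality, morbidity, clinical observations, body weight and food consumption recorded daily.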

[28] = Selectivity index, ratio of CC50 for human HepG2(2.2.15) cells to EC50 for HBV
[29] = AUC (0 to 24 hrs) in Sprague-Dawley rat at 100 mg/kg, po administered daily for 7 days measured on day 1; assay type: ADME, organism-based; design: time < 24 hr, dose 100 mg/kg, route oral; details: plasma; outline: as §1
Rattus norvegicus [30] = assay: Toxicity in Sprague-Dawley rat assessed as change in food consumption at 10 to 100 mg/kg, po administered daily for 7 days; assay type: organism-based; design: dose 10-100 mg/kg, route oral; details: in vivo, 168 h; outline: as §5
Rattus norvegicus [31] = assay: Toxicity in Sprague-Dawley rat assessed as microscopic lesions at 10 to 100 mg/kg, po administered daily for 7 days; assay type: organism-based; design: dose 10-100 mg/kg, route oral; details: in vivo, 168 h; outline: as §4
Rattus norvegicus [32] = assay: Toxicity in Sprague-Dawley rat assessed as change in body weight at 10 to 100 mg/kg, po administered daily for 7 days; assay type: organism-based; design: dose 10-100 mg/kg, route oral; details: in vivo, 168 h; outline: as §5
Rattus norvegicus [33] = assay: Toxicity in Sprague-Dawley rat assessed as change in gross necroscopy at 10 to 100 mg/kg, po administered daily for 7 days; assay type: organism-based; design: dose 10-100 mg/kg, route oral; details: in vivo, 168 h; outline: as §4
Rattus norvegicus [34] = assay: Toxicity in Sprague-Dawley rat assessed as hematological changes at 10 to 100 mg/kg, po administered daily for 7 days; assay type: organism-based; design: dose 10-100 mg/kg, route oral; details: in vivo, 168 h; outline: as §4
Rattus norvegicus [35] = assay: Toxicity in Sprague-Dawley rat assessed as change in clinical chemistry parameters at 10 to 100 mg/kg, po administered daily for 7 days; assay type: organism-based; design: dose 10-100 mg/kg, route oral; details: in vivo, 168 h; outline: as §4
[36] = AUC (0 to 24 hrs) in Sprague-Dawley rat at 10 mg/kg, po administered daily for 7 days measured on day 1; assay type: ADME, organism-based; design: time < 24 hr, dose 10 mg/kg, route oral; details: plasma; outline: as §1
[37] = AUC (0 to 24 hrs) in Sprague-Dawley rat at 30 mg/kg, po administered daily for 7 days measured on day 1; assay type: ADME, organism-based; design: time < 24 hr, dose 30 mg/kg, route oral; details: plasma; outline: as §1

Structure (SMILES): CCCCCCCCCCCCCCCCOCCCOP(=O)(O)CO[C@H](C)Cn1cnc2c(N)ncnc21 [TENOFOVIR EXALIDEX]
- EC50 (HepG2): > 18.8 µM
- Tmax [1]: 2 h
- Ratio CC50/EC50 [2]: 38.4
- Tmax [3]: 30 min
- EC50 [4]: 12 nM
- AUC at 24 h [5]: 8410 ng·h/mL
- selectivity ratio [6]: > 5.4e+06
- Activity (Rattus norvegicus [7]): Non-toxic
- AUC at 24 h [8]: 1540 ng·h/mL
- CC50 [9]: 144 µM
- Tmax [10]: 1 h
- half-life [11]: 150 min
- Ratio CC50/EC50 [12]: 12000
- Tmax [13]: 30 min
- Activity (Rattus norvegicus [14]): Non-toxic
- Activity (Rattus norvegicus [15]): Non-toxic
- Tmax [16]: 2 h
- EC50 [17]: < 0.01 nM
- EC50 [18]: > 300 µM
- half-life [19]: 96 min
- CC50 [20]: 54 µM
- EC50 (Hepatitis B virus [21]): 1600 nM
- Activity (Rattus norvegicus [22]): Non-toxic
- Tmax [23]: 2 h
- AUC at 24 h [24]: 435 ng·h/mL
- Activity (Rattus norvegicus [25]): Non-toxic
- EC50 (Hepatitis B virus [26]): 490 nM
- Activity (Rattus norvegicus [27]): Non-toxic
- Ratio CC50/EC50 [28]: >187.5
- AUC(0-t) at 24 h [29]: 5410 ng·h/mL
- Activity (Rattus norvegicus [30]): Non-toxic
- Activity (Rattus norvegicus [31]): Non-toxic
- Activity (Rattus norvegicus [32]): Non-toxic
- Activity (Rattus norvegicus [33]): Non-toxic
- Activity (Rattus norvegicus [34]): Non-toxic
- Activity (Rattus norvegicus [35]): Non-toxic
- AUC(0-t) at 24 h [36]: 442 ng·h/mL
- AUC(0-t) at 24 h [37]: 1830 ng·h/mL
